RanGTP-Impb inh – inhibitors of RanGTP-importin-beta interaction, primary screen, biochemical, FRET, CFP-Ran, YFP-importin-beta, homogeneous. cell-free CFP-Ran/YFP-importin-beta FRET ratio. inhibition, % (concentration not given with the values). 1.1% of 300,000 active. AID 2216;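 active = more than half of the replicate wells show a fall in the fluorescence ratio signal beyond about 16%, limit read from the data, passing the limit was not always enough; inconclusive = exactly half of the replicate wells pass the set limit; inactive = fewer than half of replicates pass the limit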
Hck-Nef inh – human Hck-Nef kinase inhibition. P08631. Recombinant Hck-YEEI plus Nef, Z-Lyte FRET kinase assay. inhibition, % at 20 µM. 0.68% of 220,000 active. AID 463187;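 active = Hck-Nef kinase inhibition above about 50%, limit read from the data; inactive = inhibition below that limit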
Runt-SMMHC FRET – inhibitors of human RUNX1 Runt domain binding to CBFb-SMMHC; Q01196+Q13951; inhibition, % at 20 µM; Cerulean-Runt/Venus-CBFb-SMMHC FRET ratio 530/480, 1 h; 0.74% of 220,000 active;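 active = mean inhibition across duplicate retests at 20 µM reaching about 50%, limit read from the data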;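 also: inhibitors lower the FRET ratio by blocking Runt binding to CBFb-SMMHC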
14-3-3 Bad PPI – disrupts binding of bovine 14-3-3 zeta to phospho-Bad peptide | AID 781 | 0.71% of 220,000 active | TR-FRET 14-3-3zeta/Dy647-pBad peptide displacement, 1 h | P63103 | inhibition, % at 21.7 µM;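 active = inhibition above about 70%, limit read from the data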
Target sequence (P63103 whole entry, looked up): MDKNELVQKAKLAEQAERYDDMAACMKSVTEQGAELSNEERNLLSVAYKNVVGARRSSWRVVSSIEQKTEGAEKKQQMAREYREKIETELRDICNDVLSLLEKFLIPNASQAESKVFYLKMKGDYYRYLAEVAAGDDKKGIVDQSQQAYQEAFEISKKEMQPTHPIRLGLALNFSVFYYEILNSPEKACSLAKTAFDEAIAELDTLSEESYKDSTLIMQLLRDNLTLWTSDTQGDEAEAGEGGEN
Runt-CBFb FRET – blocks binding of human RUNX1 Runt domain to CBFb | AID 1496 | Q01196+Q13951 | 0.46% of 220,000 active | Cerulean-Runt/Venus-CBFb FRET ratio 530/480, 1 h | inhibition, % at 20 µM;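 active = inhibition over about 50% at 20 µM in the single-dose screen, limit read from the data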
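Buffer or medium: Tris pH 7.5 buffer with BSA. Assay system: Cerulean-labeled Runt domain protein. Amount: each fluorescent fusion protein 100 nM. Read-out basis: loss of energy transfer signal. Incubation: 1 h compound exposure, room temperature. Probe or stimulus: Venus-CBFb binding partner, 100 nM. Detection: FRET, excitation 422 nm, emission at 530 and 480 nm.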
TbHK1 inh – blocks Trypanosoma brucei hexokinase 1 activity; recombinant TbHK1, G6PDH-coupled NADH A340; inhibition, % at 10 µM; 0.11% of 220,000 active; AID 1430;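 active = inhibition of 50% or more in the single-dose primary screen; inactive = inhibition below 50%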
Hits are given with their value; [ ] = remark or other dose. Compounds with a hit are over-represented: about 2.2% of the library has one in this group of screens.

How did CCc1cccc(NC(=O)CCCn2nc(C)c3c(C)n(-c4ccccc4)nc3c2=O)c1 do in these assays?
RanGTP-Impb inh: inactive

What do the screens show for `Cc1cc(N2C(=O)C(O)=C(C(=O)c3cc4ccccc4o3)C2c2ccc(Br)cc2)no1` (stereo not given)?
RanGTP-Impb inh: 47

How did CCN1CCN(C(=O)CSc2cc(=O)n(CC)c3ccccc23)CC1 do in these assays?
RanGTP-Impb inh: 37; Hck-Nef inh: inactive; Runt-SMMHC FRET: inactive; 14-3-3 Bad PPI: inactive; Runt-CBFb FRET: inactive; TbHK1 inh: inactive

Results for COCCn1nnnc1CN1CCC(C)CC1 ?
RanGTP-Impb inh: inactive; Hck-Nef inh: inactive; Runt-SMMHC FRET: inactive; 14-3-3 Bad PPI: inactive; Runt-CBFb FRET: inactive; TbHK1 inh: inactive

Results for Cc1onc(-c2c(F)cccc2Cl)c1C(=O)Nc1sc2c(c1C(N)=O)CCC2 ?
RanGTP-Impb inh: 61; Hck-Nef inh: inactive; Runt-SMMHC FRET: inactive; 14-3-3 Bad PPI: inactive; Runt-CBFb FRET: inactive; TbHK1 inh: inactive

How did CC(C)CN(Cc1c(O)ccc2c3c(c(=O)oc12)CCC3)CC(C)C do in these assays?
RanGTP-Impb inh: inactive; Hck-Nef inh: inactive; Runt-SMMHC FRET: 99.7; 14-3-3 Bad PPI: inactive; Runt-CBFb FRET: inactive; TbHK1 inh: inactive

Results for CC1(C)CC(=O)C=C(Nc2ccc(F)cc2)C1 ?
RanGTP-Impb inh: 27.3; Hck-Nef inh: inactive; Runt-SMMHC FRET: inactive; 14-3-3 Bad PPI: inactive; Runt-CBFb FRET: inactive; TbHK1 inh: inactive

How did Cc1cc(C)cc(-n2c3nc4ccccc4nc3c3c(=O)n(Cc4ccco4)cnc32)c1 do in these assays?
RanGTP-Impb inh: 19; Hck-Nef inh: inactive; 14-3-3 Bad PPI: inactive; Runt-CBFb FRET: inactive; TbHK1 inh: inactive

What do the screens show for `Cc1ccc(CCN2CC(C(=O)NC3CCCCC3)CC2=O)cc1` (stereo not given)?
RanGTP-Impb inh: inactive

How did CCOc1cccc(NC(=O)C2CC(=O)NC(=Nc3ccccc3)S2)c1 (stereo not given) do in these assays?
RanGTP-Impb inh: inactive; Hck-Nef inh: inactive; Runt-SMMHC FRET: inactive; 14-3-3 Bad PPI: inactive; Runt-CBFb FRET: inactive; TbHK1 inh: inactive

How did Cc1ccc(Cl)cc1NC(=O)CC1NCCNC1=O (stereo not given) do in these assays?
RanGTP-Impb inh: inactive; Hck-Nef inh: inactive; Runt-SMMHC FRET: inactive; 14-3-3 Bad PPI: inactive; Runt-CBFb FRET: inactive; TbHK1 inh: inactive

What do the screens show for `O=[N+]([O-])c1ccc(/C=C/c2nc3ccc([N+](=O)[O-])cc3[nH]2)cc1`?
RanGTP-Impb inh: inactive; Hck-Nef inh: inactive; Runt-SMMHC FRET: inactive; 14-3-3 Bad PPI: 85.5[fluorescence artefact?]; Runt-CBFb FRET: inactive; TbHK1 inh: inactive

Results for Cc1ccc2c(C(=O)CNc3nncs3)c(C)[nH]c2c1 ?
RanGTP-Impb inh: inactive; Hck-Nef inh: inactive; Runt-SMMHC FRET: inactive; 14-3-3 Bad PPI: inactive; Runt-CBFb FRET: inactive; TbHK1 inh: inactive

What do the screens show for `CSc1ncccc1C(=O)OCC(=O)c1cccs1`?
RanGTP-Impb inh: inactive; Hck-Nef inh: inactive; Runt-SMMHC FRET: inactive; 14-3-3 Bad PPI: inactive; Runt-CBFb FRET: inactive; TbHK1 inh: inactive

What do the screens show for `COc1cccc(-n2c(C)cc(/C=C3\C(=N)N4N=C(CC(=O)N5CCOCC5)SC4=NC3=O)c2C)c1`?
RanGTP-Impb inh: 16

How did Cc1ccc(C(C)C)c(OCC(=O)N/N=C/c2ccc(S(=O)(=O)O)o2)c1 do in these assays?
RanGTP-Impb inh: inactive; Hck-Nef inh: inactive; Runt-SMMHC FRET: inactive; 14-3-3 Bad PPI: inactive; Runt-CBFb FRET: inactive; TbHK1 inh: inactive

Results for Cc1nc(CS(=O)(=O)c2ccccn2)sc1C(=O)NNC(=O)c1ccc(Cl)cc1 ?
RanGTP-Impb inh: inactive; Hck-Nef inh: inactive; Runt-SMMHC FRET: inactive; 14-3-3 Bad PPI: inactive; Runt-CBFb FRET: inactive; TbHK1 inh: inactive

How did O=C(COc1ccc(Cl)cc1)Nc1cc2c3c(c1)CC(=O)N3CCC2 do in these assays?
RanGTP-Impb inh: inactive

Results for CCCCn1c(N)c(N(Cc2ccccc2OC)C(=O)CN2C(=O)NC3(CCCC3)C2=O)c(=O)[nH]c1=O ?
RanGTP-Impb inh: inactive

How did CCCCN(CCCC)c1nc2ccccc2nc1NS(=O)(=O)c1ccc(NC(C)=O)cc1 do in these assays?
RanGTP-Impb inh: inactive; Hck-Nef inh: inactive; Runt-SMMHC FRET: 69.6; 14-3-3 Bad PPI: inactive; Runt-CBFb FRET: inactive; TbHK1 inh: inactive

How did CCCCCCc1cc2cc(C(=O)Nc3ccccc3OC)c(=O)oc2cc1O do in these assays?
RanGTP-Impb inh: 93; Hck-Nef inh: inactive; Runt-SMMHC FRET: 63; 14-3-3 Bad PPI: inactive; Runt-CBFb FRET: 133; TbHK1 inh: inactive

Results for CN1CCc2c(sc3c2C(=O)NC(c2ccc4c(c2)OCO4)N3)C1 (stereo not given) ?
RanGTP-Impb inh: 41.0; Runt-SMMHC FRET: 151.9; Runt-CBFb FRET: 125.1

How did CCOC(=O)/C(C#N)=C1/C=CN(c2ccccc2)C=N1 do in these assays?
RanGTP-Impb inh: inactive; Hck-Nef inh: inactive; Runt-SMMHC FRET: inactive; 14-3-3 Bad PPI: inactive; Runt-CBFb FRET: inactive; TbHK1 inh: inactive

What do the screens show for `N=c1oc2c3c4c(cc2cc1C(=O)Nc1ccccc1)CCCN4CCC3`?
RanGTP-Impb inh: 133; Hck-Nef inh: inactive; Runt-SMMHC FRET: 61; 14-3-3 Bad PPI: inactive; Runt-CBFb FRET: inactive; TbHK1 inh: inactive

How did Cc1c(C(=O)O)cccc1-n1c(C)cc(/C=N/Nc2ccc([N+](=O)[O-])cn2)c1C do in these assays?
RanGTP-Impb inh: inactive; Hck-Nef inh: 62; Runt-SMMHC FRET: inactive; 14-3-3 Bad PPI: inactive; Runt-CBFb FRET: inactive; TbHK1 inh: inactive

What do the screens show for `Cc1cccn2c(=O)c(/C=C(\C#N)C(=O)NCc3ccco3)c(N3CCCCCC3)nc12`?
RanGTP-Impb inh: inactive; Hck-Nef inh: inactive; Runt-SMMHC FRET: inactive; 14-3-3 Bad PPI: inactive; Runt-CBFb FRET: 97; TbHK1 inh: inactive

What do the screens show for `O=C(NCCOC(=O)c1ccc(Cl)cc1)c1cccnc1`?
RanGTP-Impb inh: inactive; Hck-Nef inh: inactive; Runt-SMMHC FRET: inactive; 14-3-3 Bad PPI: inactive; Runt-CBFb FRET: inactive; TbHK1 inh: inactive

Results for COc1ccc(-c2cc3ccc(OCC(N)=O)cc3oc2=O)cc1OC ?
RanGTP-Impb inh: inactive

How did COc1ccccc1N1CCN(Cc2cccs2)CC1 do in these assays?
RanGTP-Impb inh: inactive; Hck-Nef inh: inactive; Runt-SMMHC FRET: inactive; Runt-CBFb FRET: inactive; TbHK1 inh: inactive
